Experimental data taken from ChEMBL document CHEMBL2311433, “Inhibition of protein glycation by urea and thiourea derivatives of glycine/proline conjugated benzisoxazole analogue - synthesis and structure-activity studies” (Eur J Med Chem, 2013).

Target: Albumin (Bos taurus, UniProt P02769)
Assay: Inhibition of glycation of bovine serum albumin assessed as advanced glycated end product measured after 7 days by spectrofluorimeter in presence of glucose anhydrous; call rule not given here
Summary of the method: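 BSA (10 mg/mL) incubated with anhydrous glucose (50 mg/mL) in 67 mM sodium phosphate buffer, pH 7.4, containing 3 mM sodium azide; compounds dissolved in DMSO. Incubation 37 °C for 7 days. Then 100% trichloroacetic acid added and the mixture centrifuged at 15,000 rpm, 4 min, 4 °C. A PBS, pH 10, was also prepared.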

Sequence of Albumin (P02769 whole entry): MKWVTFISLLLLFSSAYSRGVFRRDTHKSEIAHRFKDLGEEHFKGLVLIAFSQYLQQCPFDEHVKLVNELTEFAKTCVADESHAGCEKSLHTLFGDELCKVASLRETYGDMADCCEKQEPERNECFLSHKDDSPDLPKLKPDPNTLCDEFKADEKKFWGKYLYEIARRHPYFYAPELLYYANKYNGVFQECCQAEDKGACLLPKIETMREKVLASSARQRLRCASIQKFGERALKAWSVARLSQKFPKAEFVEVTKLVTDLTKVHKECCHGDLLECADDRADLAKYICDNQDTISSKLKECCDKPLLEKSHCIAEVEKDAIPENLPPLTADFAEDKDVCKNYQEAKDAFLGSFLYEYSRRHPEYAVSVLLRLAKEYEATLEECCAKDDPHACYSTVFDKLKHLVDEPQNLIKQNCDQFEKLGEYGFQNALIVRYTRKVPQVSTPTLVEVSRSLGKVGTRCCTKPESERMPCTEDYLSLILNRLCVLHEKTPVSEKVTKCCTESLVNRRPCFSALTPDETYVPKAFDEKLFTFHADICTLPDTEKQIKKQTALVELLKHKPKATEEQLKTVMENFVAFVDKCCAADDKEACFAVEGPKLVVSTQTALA

| IC50 (read-out: IC50) [µM] | IC50 | SMILES |
| --- | --- | --- |
| 20.2 | – | COc1ccccc1NC(=O)NCC(=O)N1CCC(c2noc3cc(F)ccc23)CC1 |
| 4.9 | – | O=C(CNC(=S)Nc1cccc(Br)c1)N1CCC(c2noc3cc(F)ccc23)CC1 |
| 145 | – | O=C(C1CCCN1C(=O)Nc1cccc(Cl)c1)N1CCC(c2noc3cc(F)ccc23)CC1 (stereo not given) |
| – | Not Active | O=C(CNC(=S)Nc1cccc(Cl)c1)N1CCC(c2noc3cc(F)ccc23)CC1 |
| 60.3 | – | O=C(C1CCCN1C(=O)Nc1ccc(Cl)cc1)N1CCC(c2noc3cc(F)ccc23)CC1 (stereo not given) |
| – | Not Active | CC(C)(C)OC(=O)N1CCCC1C(=O)N1CCC(c2noc3cc(F)ccc23)CC1 (stereo not given) |
| 295 | – | O=C(C1CCCN1C(=S)Nc1ccccc1)N1CCC(c2noc3cc(F)ccc23)CC1 (stereo not given) |
| 59.4 | – | O=C(C1CCCN1C(=S)Nc1ccc(Cl)cc1)N1CCC(c2noc3cc(F)ccc23)CC1 (stereo not given) |
| 4.1 | – | COc1ccccc1NC(=S)NCC(=O)N1CCC(c2noc3cc(F)ccc23)CC1 |
| 15.3 | – | COc1cccc(NC(=S)NCC(=O)N2CCC(c3noc4cc(F)ccc34)CC2)c1 |
| 8.5 | – | O=C(NCC(=O)N1CCC(c2noc3cc(F)ccc23)CC1)Nc1ccc(Br)cc1 |
| 20.5 | – | COc1cccc(NC(=S)N2CCCC2C(=O)N2CCC(c3noc4cc(F)ccc34)CC2)c1 (stereo not given) |
| 3.6 | – | COc1ccc(NC(=S)NCC(=O)N2CCC(c3noc4cc(F)ccc34)CC2)cc1 |
| 70.9 | – | O=C(C1CCCN1C(=S)Nc1ccc(F)cc1)N1CCC(c2noc3cc(F)ccc23)CC1 (stereo not given) |
| 3.9 | – | COc1ccc(NC(=S)N2CCCC2C(=O)N2CCC(c3noc4cc(F)ccc34)CC2)cc1 (stereo not given) |
| – | Not Active | O=C(CNC(=S)Nc1ccc(Cl)cc1)N1CCC(c2noc3cc(F)ccc23)CC1 |
| 9.1 | – | O=C(CNC(=S)Nc1ccccc1F)N1CCC(c2noc3cc(F)ccc23)CC1 |
| 76.1 | – | O=C(C1CCCN1C(=O)Nc1ccc(F)cc1)N1CCC(c2noc3cc(F)ccc23)CC1 (stereo not given) |
| 144 | – | O=C(NCC(=O)N1CCC(c2noc3cc(F)ccc23)CC1)Nc1cccc(Cl)c1 |
| 6.9 | – | O=C(C1CCCN1C(=O)Nc1cccc(Br)c1)N1CCC(c2noc3cc(F)ccc23)CC1 (stereo not given) |
| 117 | – | O=C(C1CCCN1C(=O)Nc1cccc(F)c1)N1CCC(c2noc3cc(F)ccc23)CC1 (stereo not given) |
| 7.8 | – | O=C(C1CCCN1C(=S)Nc1ccccc1F)N1CCC(c2noc3cc(F)ccc23)CC1 (stereo not given) |
| 70.3 | – | O=C(CNC(=S)Nc1ccc(F)cc1)N1CCC(c2noc3cc(F)ccc23)CC1 |

| IC50 (read-out: IC50) [µM] | IC50 | SMILES |
| --- | --- | --- |
| 100 | – | O=C(NCC(=O)N1CCC(c2noc3cc(F)ccc23)CC1)Nc1cccc(F)c1 |
| 33.4 | – | COc1cccc(NC(=O)N2CCCC2C(=O)N2CCC(c3noc4cc(F)ccc34)CC2)c1 (stereo not given) |
| – | Not Active | CC(C)(C)OC(=O)NCC(=O)N1CCC(c2noc3cc(F)ccc23)CC1 |
| 21.1 | – | COc1cccc(NC(=O)NCC(=O)N2CCC(c3noc4cc(F)ccc34)CC2)c1 |
| 41.9 | – | C[C@@H]1O[C@@H](OC[C@H]2O[C@@H](Oc3c(-c4ccc(O)c(O)c4)oc4cc(O)cc(O)c4c3=O)[C@H](O)[C@@H](O)[C@@H]2O)[C@H](O)[C@H](O)[C@H]1O [RUTIN] |
| 9.3 | – | O=C(NCC(=O)N1CCC(c2noc3cc(F)ccc23)CC1)Nc1cccc(Br)c1 |
| 390 | – | O=C(NCC(=O)N1CCC(c2noc3cc(F)ccc23)CC1)Nc1ccccc1 |
| 380 | – | O=C(CNC(=S)Nc1ccccc1)N1CCC(c2noc3cc(F)ccc23)CC1 |
| 55.5 | – | O=C(NCC(=O)N1CCC(c2noc3cc(F)ccc23)CC1)Nc1ccccc1F |
| 4.7 | – | O=C(C1CCCN1C(=S)Nc1cccc(Br)c1)N1CCC(c2noc3cc(F)ccc23)CC1 (stereo not given) |
| 54.8 | – | O=C(C1CCCN1C(=O)Nc1ccccc1F)N1CCC(c2noc3cc(F)ccc23)CC1 (stereo not given) |
| 7.8 | – | O=C(C1CCCN1C(=S)Nc1ccccc1Br)N1CCC(c2noc3cc(F)ccc23)CC1 (stereo not given) |
| 83.9 | – | O=C(NCC(=O)N1CCC(c2noc3cc(F)ccc23)CC1)Nc1ccc(Cl)cc1 |
| 126 | – | O=C(C1CCCN1C(=S)Nc1cccc(Cl)c1)N1CCC(c2noc3cc(F)ccc23)CC1 (stereo not given) |
| 22.1 | – | COc1ccc(NC(=O)N2CCCC2C(=O)N2CCC(c3noc4cc(F)ccc34)CC2)cc1 (stereo not given) |
| 19.5 | – | COc1ccc(NC(=O)NCC(=O)N2CCC(c3noc4cc(F)ccc34)CC2)cc1 |
| 75.8 | – | O=C(NCC(=O)N1CCC(c2noc3cc(F)ccc23)CC1)Nc1ccc(F)cc1 |
| 5.2 | – | COc1ccccc1NC(=S)N1CCCC1C(=O)N1CCC(c2noc3cc(F)ccc23)CC1 (stereo not given) |
| 6.3 | – | O=C(CNC(=S)Nc1ccccc1Br)N1CCC(c2noc3cc(F)ccc23)CC1 |
| 340 | – | O=C(C1CCCN1C(=O)Nc1ccccc1)N1CCC(c2noc3cc(F)ccc23)CC1 (stereo not given) |
| 30.6 | – | COc1ccccc1NC(=O)N1CCCC1C(=O)N1CCC(c2noc3cc(F)ccc23)CC1 (stereo not given) |
| 6.8 | – | O=C(C1CCCN1C(=O)Nc1ccc(Br)cc1)N1CCC(c2noc3cc(F)ccc23)CC1 (stereo not given) |
